From ChEMBL document CHEMBL3856209, “Novel pyrazolopyridine derivatives as potential angiogenesis inhibitors: Synthesis, biological evaluation and transcriptome-based mechanistic analysis” (Eur J Med Chem, 2016)
Calls of active or inactive are those of the source. The rule behind the calls is not given here.

Assays:
[1] = test system: HUVEC; experiment: Effect on GNG12 gene expression in serum-starved HUVEC after 6 hrs by microarray analysis relative to control; assay type: functional, Homo sapiens
Summary of the method: (§1)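 Confluent, serum-starved HUVEC (pooled from 3–5 donors, passage ≤4) treated with 2 μM compound or vehicle with 2.5% FBS for 6 h or 24 h. Total RNA hybridized to Illumina Human-HT12 arrays. Data were background-corrected, vst-transformed and rsn-normalized. Hits called by moderated paired t-test versus DMSO-treated cells, p < 0.05 and log2 fold change >|0.5|.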

[2] = test system: HUVEC; experiment: Effect on DLC1 gene expression in serum-starved HUVEC after 6 hrs by microarray analysis relative to control; assay type: functional, Homo sapiens; summary of the method: as §1
[3] = test system: HUVEC (Homo sapiens); experiment: Antiproliferative activity against human HUVEC cells assessed as decrease in VEGF-165-induced cell growth at 0.5 to 2 uM after 24 to 48 hrs by CyQUANT cell proliferation assay
[4] = test system: HUVEC; experiment: Effect on RNVU1-7 gene expression in serum-starved HUVEC after 6 hrs by microarray analysis relative to control; assay type: functional, Homo sapiens
Summary of the method: (§2)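 Confluent serum-starved HUVEC (primary, pooled from 3–5 donors, passage ≤4) treated with 2 μM compound or DMSO vehicle in 2.5% FBS for 6 h or 24 h. Total RNA hybridized to Illumina Human-HT12 arrays, background-corrected, vst-transformed and rsn-normalized. Differential expression versus DMSO by moderated paired t-test (p < 0.05, |log2 fold change| > 0.5).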

[5] = test system: HUVEC; experiment: Effect on PTTG3P gene expression in serum-starved HUVEC after 6 hrs by microarray analysis relative to control; assay type: functional, Homo sapiens; summary of the method: as §2
[6] = test system: HUVEC; experiment: Effect on MSMP gene expression in serum-starved HUVEC after 6 hrs by microarray analysis relative to control; assay type: functional, Homo sapiens
Summary of the method: (§3)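 Serum-starved confluent HUVEC (pooled from 3–5 donors, passage ≤4) were treated with 2 μM compound or vehicle in 2.5% FBS for 6 h or 24 h, and total RNA was isolated. Hybridization was on Illumina Human-HT12. Data were processed with bgAdjust, vst and rsn normalization. Changes versus DMSO were called by moderated paired t-test at p < 0.05 and |log2 fold change| > 0.5.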

[7] = test system: HUVEC (Homo sapiens); experiment: Antiproliferative activity against human HUVEC cells assessed as decrease in VEGF-165-induced cell growth at 0.5 to 2 uM after 24 to 48 hrs by MTT assay
[8] = test system: HUVEC; experiment: Effect on CALD1 gene expression in serum-starved HUVEC after 24 hrs by microarray analysis relative to control; assay type: functional, Homo sapiens
Summary of the method: (§4)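 Serum-starved confluent HUVEC treated with 2 μM compound or DMSO in 2.5% FBS for 6 h or 24 h; RNA hybridized to Illumina Human-HT12 arrays. Data background-corrected, vst-transformed and rsn-normalized. Differential probes called by moderated paired t-test (limma) at p < 0.05 and log2 fold change >|0.5| vs DMSO.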

[9] = test system: HUVEC; experiment: Effect on MSMP gene expression in serum-starved HUVEC after 24 hrs by microarray analysis relative to control; assay type: functional, Homo sapiens; summary of the method: as §3
[10] = test system: HUVEC; experiment: Effect on CDC20 gene expression in serum-starved HUVEC after 24 hrs by microarray analysis relative to control; assay type: functional, Homo sapiens; summary of the method: as §4
[11] = test system: HUVEC; experiment: Effect on UBE2C gene expression in serum-starved HUVEC after 6 hrs by microarray analysis relative to control; assay type: functional, Homo sapiens; summary of the method: as §2
[12] = test system: HUVEC; experiment: Effect on CALD1 gene expression in serum-starved HUVEC after 6 hrs by microarray analysis relative to control; assay type: functional, Homo sapiens; summary of the method: as §4
[13] = test system: HUVEC; experiment: Effect on SPC24 gene expression in serum-starved HUVEC after 6 hrs by microarray analysis relative to control; assay type: functional, Homo sapiens; summary of the method: as §2
[14] = test system: HUVEC; experiment: Effect on ERAP2 gene expression in serum-starved HUVEC after 24 hrs by microarray analysis relative to control; assay type: functional, Homo sapiens; summary of the method: as §1
[15] = test system: HUVEC; experiment: Effect on ERAP2 gene expression in serum-starved HUVEC after 6 hrs by microarray analysis relative to control; assay type: functional, Homo sapiens; summary of the method: as §1
[16] = test system: HUVEC; experiment: Effect on RNA28S5 gene expression in serum-starved HUVEC after 6 hrs by microarray analysis relative to control; assay type: functional, Homo sapiens; summary of the method: as §3
[17] = test system: HUVEC; experiment: Effect on ASPM gene expression in serum-starved HUVEC after 24 hrs by microarray analysis relative to control; assay type: functional, Homo sapiens; summary of the method: as §4
[18] = test system: HUVEC; experiment: Effect on KIFC1 gene expression in serum-starved HUVEC after 6 hrs by microarray analysis relative to control; assay type: functional, Homo sapiens; summary of the method: as §3
[19] = test system: HUVEC; experiment: Effect on KIFC1 gene expression in serum-starved HUVEC after 24 hrs by microarray analysis relative to control; assay type: functional, Homo sapiens; summary of the method: as §3
[20] = test system: HUVEC; experiment: Effect on ZWINT gene expression in serum-starved HUVEC after 6 hrs by microarray analysis relative to control; assay type: functional, Homo sapiens; summary of the method: as §3
[21] = test system: Lewis lung carcinoma; experiment: Antiangiogenic activity in mouse LLC cells allografted in C57BL/6 mouse assessed as decrease of microvessel density in tumor at 0.2 mg/kg, ip administered thrice a week for 2 weeks starting 24 hrs before tumor implantation measured post last dose by IHC analysis; assay type: functional, organism-based
Summary of the method: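 Male 6–8 week C57BL/6 mice (groups of 5–6) inoculated sc in the right flank with 5×10^5 LLC cells. Compound (0.2 mg/kg) or DMSO vehicle given ip thrice weekly for 2 weeks, starting 24 h before implantation. Tumors measured by caliper every other day. At end-point, anti-CD31 IHC (1:100) of tumor sections, with immunoreactive cells counted in six high-power fields.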

[22] = test system: HUVEC; experiment: Effect on RNVU1-18 gene expression in serum-starved HUVEC after 24 hrs by microarray analysis relative to control; assay type: functional, Homo sapiens; summary of the method: as §2
[23] = test system: HUVEC; experiment: Effect on PTTG1 gene expression in serum-starved HUVEC after 6 hrs by microarray analysis relative to control; assay type: functional, Homo sapiens; summary of the method: as §3
[24] = test system: HUVEC; experiment: Effect on PTTG3P gene expression in serum-starved HUVEC after 24 hrs by microarray analysis relative to control; assay type: functional, Homo sapiens; summary of the method: as §3
[25] = test system: HUVEC; experiment: Effect on CCNB2 gene expression in serum-starved HUVEC after 24 hrs by microarray analysis relative to control; assay type: functional, Homo sapiens; summary of the method: as §4
[26] = test system: HUVEC; experiment: Antiangiogenic activity in HUVEC assessed as inhibition of VEGF-165-induced tube formation at 0.2 to 2 uM after 24 hrs by matrigel assay; assay type: functional, cell-based; settings: Homo sapiens
Summary of the method: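 HUVEC seeded at 2×10^4 cells/well on growth factor-reduced Matrigel after pre-starvation, then given compound or vehicle (up to 0.1% v/v DMSO), with or without VEGF-165, for 24 h. Fixed in ice-cold ethanol and stained with haematoxylin-eosin. Tube-like structures counted in at least 5 fields/well and expressed as % of vehicle control; replicates from two independent experiments.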

[27] = test system: HUVEC; experiment: Effect on BIRC5 gene expression in serum-starved HUVEC after 24 hrs by microarray analysis relative to control; assay type: functional, Homo sapiens; summary of the method: as §4
[28] = test system: HUVEC; experiment: Effect on DLC1 gene expression in serum-starved HUVEC after 24 hrs by microarray analysis relative to control; assay type: functional, Homo sapiens; summary of the method: as §1
[29] = test system: HUVEC; experiment: Effect on CCNB2 gene expression in serum-starved HUVEC after 6 hrs by microarray analysis relative to control; assay type: functional, Homo sapiens; summary of the method: as §4
[30] = test system: HUVEC; experiment: Effect on KIF22 gene expression in serum-starved HUVEC after 6 hrs by microarray analysis relative to control; assay type: functional, Homo sapiens; summary of the method: as §3
[31] = test system: HUVEC; experiment: Effect on DLGAP5 gene expression in serum-starved HUVEC after 24 hrs by microarray analysis relative to control; assay type: functional, Homo sapiens; summary of the method: as §1
[32] = test system: HUVEC; experiment: Effect on MMP1 gene expression in serum-starved HUVEC after 24 hrs by microarray analysis relative to control; assay type: functional, Homo sapiens; summary of the method: as §3

Compound | log2FC [2] | Activity [3] | log2FC [4] | log2FC [5] | log2FC [6] | Activity [7] | log2FC [8] | log2FC [9] | log2FC [10] | log2FC [11] | fold change (FC) [12] | log2FC [13] | log2FC [14] | fold change (FC) [15] | log2FC [16] | log2FC [17] | fold change (FC) [18] | log2FC [19] | Activity [21] | inhibition [26] | further results
COc1ccc(Cn2nc(-c3ccccc3)c3cc(Cl)nc(N4CCNCC4)c32)cc1 | 0.5758 | Active | -0.5056 | -0.1207 | -0.0237 | Active | 0.263 | -0.6932 | -0.6535 | -0.1374 | 0.5218 | 0.1186 | 0.2703 | 0.5171 | -0.7662 | -0.5316 | 0.0022 | -0.5682 | Active | Active | fold change (FC) [1]: 0.5853; log2FC [20]: 0.1395; log2FC [22]: -0.1577; log2FC [23]: -0.1057; log2FC [24]: -0.5735; log2FC [25]: -0.5884; log2FC [27]: -0.6034; log2FC [28]: -0.0926; log2FC [29]: -0.1297
COc1ccc(Cn2nc(-c3ccccc3)c3cc(Nc4ccc(N5CCN(C)CC5)cc4)nc(N4CCN(C)CC4)c32)cc1 |  | Active | -0.536 | -0.2702 |  | Active | 0.0259 |  | -0.9562 | -0.2671 | 0.5101 | -0.1032 | 0.0121 | 0.5068 | -1.164 | -0.6736 | -0.2068 | -0.6872 | Active | Active | fold change (FC) [30]: -0.1033; log2FC [31]: -0.8206; log2FC [32]: 0.5814; log2FC [20]: -0.3223; log2FC [22]: -0.0118; log2FC [23]: -0.1804; log2FC [24]: -0.5177; log2FC [25]: -0.7404; log2FC [27]: -0.6896; log2FC [29]: -0.1003
COc1ccc(Cn2nc(-c3ccccc3)c3cc(Nc4ccc(N5CCN(C)CC5)cc4)nc(N4CCNCC4)c32)cc1 | 0.3681 |  |  |  | -0.0154 |  |  | -0.652 |  |  |  |  |  |  | -0.6261 |  |  |  | Active | Active | log2FC [30]: -0.0345; log2FC [31]: -0.516; log2FC [1]: 0.6358; log2FC [32]: -0.646; log2FC [28]: 0.5215
